Source: ChEMBL document CHEMBL5058577, “EUbOPEN Chemogenomics Library 2 (Multiplex)” (2022)

Test system: HEK-293T
Test: Multiplex assay against HEK293T
Assay type: toxicity, cell-based
Conditions: human
Outline: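 Live cells carried four stains from seeding: Hoechst33342, BioTracker Green Microtubule Cytoskeleton Dye, MitoTracker Red and Annexin V Alexa Fluor 680. They were imaged on a CQ1 microscope at 37°C and 5% CO2 after compound addition. Using CellPathfinder machine-learning gating, cells were split into Hoechst high-intensity objects or normal cells, normal cells into healthy, pyknosed or fragmented nuclei, and pyknosed cells into mitotic or apoptotic; tubulin, mitochondrial-mass and membrane-permeability phenotypes are per cents of healthy-nucleus cells.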

[1] = 12 h, 1 µM, compound concentration 1 uM, replicate 1
[2] = 12 h, 1 µM, compound concentration 1 uM, replicate 2
[3] = 12 h, 10 µM, compound concentration 10 uM, replicate 1
[4] = 12 h, 10 µM, compound concentration 10 uM, replicate 2
[5] = 24 h, 1 µM, compound concentration 1 uM, replicate 1
[6] = 24 h, 1 µM, compound concentration 1 uM, replicate 2
[7] = 24 h, 10 µM, compound concentration 10 uM, replicate 1
[8] = 24 h, 10 µM, compound concentration 10 uM, replicate 2
[9] = 48 h, 1 µM, compound concentration 1 uM, replicate 1
[10] = 48 h, 1 µM, compound concentration 1 uM, replicate 2
[11] = 48 h, 10 µM, compound concentration 10 uM, replicate 1
[12] = 48 h, 10 µM, compound concentration 10 uM, replicate 2

## COc1cc(C(=O)N(CCCc2ccccc2)Cc2ccc(CC(=O)O)cc2)cc(OC)c1C
[1]
  Population Apoptotic (%): 45%
  Population Fragmented Nuclei (%): 7%
  Population Healthy Nuclei (%): 82%
  Population Hoechst High Intensity Objects (%): 5%
  Population Membrane Permeable-Phenotype (%): 0%
  Population Mitochondria Different-Phenotype (%): 47%
  Population Mitotic Cells (%): 55%
  Population Normal (%): 94%
  Population Pyknosed Nuclei (%): 10%
  Population Tubulin-Different-Phenotype (%): 31%
  Total Cell Count: 395
[2]
  Population Apoptotic (%): 44%
  Population Fragmented Nuclei (%): 6%
  Population Healthy Nuclei (%): 84%
  Population Hoechst High Intensity Objects (%): 4%
  Population Mitochondria Different-Phenotype (%): 50%
  Population Normal (%): 95%
  Population Pyknosed Nuclei (%): 9%
  Population Tubulin-Different-Phenotype (%): 19%
  Total Cell Count: 410
[3]
  Population Apoptotic (%): 30%
  Population Fragmented Nuclei (%): 6%
  Population Healthy Nuclei (%): 77%
  Population Hoechst High Intensity Objects (%): 8%
  Population Membrane Permeable-Phenotype (%): 1%
  Population Mitochondria Different-Phenotype (%): 46%
  Population Mitotic Cells (%): 70%
  Population Normal (%): 91%
  Population Pyknosed Nuclei (%): 15%
  Population Tubulin-Different-Phenotype (%): 52%
  Total Cell Count: 431
[4]
  Population Apoptotic (%): 47%
  Population Fragmented Nuclei (%): 4%
  Population Healthy Nuclei (%): 82%
  Population Hoechst High Intensity Objects (%): 6%
  Population Membrane Permeable-Phenotype (%): 0%
  Population Mitochondria Different-Phenotype (%): 67%
  Population Mitotic Cells (%): 52%
  Population Normal (%): 93%
  Population Pyknosed Nuclei (%): 13%
  Population Tubulin-Different-Phenotype (%): 44%
  Total Cell Count: 438
[5]
  Population Apoptotic (%): 32%
  Population Fragmented Nuclei (%): 7%
  Population Healthy Nuclei (%): 78%
  Population Hoechst High Intensity Objects (%): 5%
  Population Membrane Permeable-Phenotype (%): 0%
  Population Mitochondria Different-Phenotype (%): 27%
  Population Mitotic Cells (%): 67%
  Population Normal (%): 94%
  Population Pyknosed Nuclei (%): 14%
  Population Tubulin-Different-Phenotype (%): 15%
  Total Cell Count: 483
[6]
  Population Apoptotic (%): 48%
  Population Healthy Nuclei (%): 82%
  Population Hoechst High Intensity Objects (%): 3%
  Population Mitochondria Different-Phenotype (%): 26%
  Population Mitotic Cells (%): 51%
  Population Normal (%): 96%
  Population Pyknosed Nuclei (%): 9%
  Population Tubulin-Different-Phenotype (%): 10%
  Total Cell Count: 507
[7]
  Population Apoptotic (%): 34%
  Population Fragmented Nuclei (%): 7%
  Population Healthy Nuclei (%): 80%
  Population Hoechst High Intensity Objects (%): 7%
  Population Membrane Permeable-Phenotype (%): 0%
  Population Mitochondria Different-Phenotype (%): 39%
  Population Mitotic Cells (%): 65%
  Population Normal (%): 92%
  Population Pyknosed Nuclei (%): 12%
  Population Tubulin-Different-Phenotype (%): 43%
  Total Cell Count: 549
[8]
  Population Apoptotic (%): 42%
  Population Healthy Nuclei (%): 79%
  Population Hoechst High Intensity Objects (%): 6%
  Population Mitochondria Different-Phenotype (%): 50%
  Population Mitotic Cells (%): 57%
  Population Normal (%): 93%
  Population Tubulin-Different-Phenotype (%): 38%
  Total Cell Count: 526
[9]
  Population Apoptotic (%): 30%
  Population Fragmented Nuclei (%): 12%
  Population Healthy Nuclei (%): 77%
  Population Hoechst High Intensity Objects (%): 1%
  Population Membrane Permeable-Phenotype (%): 1%
  Population Mitochondria Different-Phenotype (%): 16%
  Population Mitotic Cells (%): 69%
  Population Normal (%): 98%
  Population Pyknosed Nuclei (%): 9%
  Population Tubulin-Different-Phenotype (%): 11%
  Total Cell Count: 812
[10]
  Population Apoptotic (%): 26%
  Population Fragmented Nuclei (%): 9%
  Population Healthy Nuclei (%): 83%
  Population Hoechst High Intensity Objects (%): 3%
  Population Mitochondria Different-Phenotype (%): 17%
  Population Mitotic Cells (%): 73%
  Population Normal (%): 96%
  Population Pyknosed Nuclei (%): 7%
  Population Tubulin-Different-Phenotype (%): 9%
  Total Cell Count: 753
[11]
  Population Apoptotic (%): 32%
  Population Fragmented Nuclei (%): 12%
  Population Healthy Nuclei (%): 76%
  Population Hoechst High Intensity Objects (%): 4%
  Population Membrane Permeable-Phenotype (%): 1%
  Population Mitochondria Different-Phenotype (%): 29%
  Population Mitotic Cells (%): 67%
  Population Normal (%): 95%
  Population Pyknosed Nuclei (%): 11%
  Population Tubulin-Different-Phenotype (%): 29%
  Total Cell Count: 729
[12]
  Population Apoptotic (%): 33%
  Population Fragmented Nuclei (%): 15%
  Population Healthy Nuclei (%): 75%
  Population Hoechst High Intensity Objects (%): 8%
  Population Mitochondria Different-Phenotype (%): 37%
  Population Mitotic Cells (%): 66%
  Population Normal (%): 91%
  Population Pyknosed Nuclei (%): 9%
  Population Tubulin-Different-Phenotype (%): 34%
  Total Cell Count: 632
